From PubChem BioAssay
G6PDH CS – counter-screen for G6PDH assay hits: L. mesenteroides G6PDH inhibition. Purified L. mesenteroides G6PDH, diaphorase/resazurin coupled fluorescence, 45 min. inhibition, % at 5 µM. hit rate 0.12% among 200,000; in the data active = inhibition above about 50%
Diaphorase act – activates diaphorase or chemically reduces, flagging diaphorase assay artifacts; Diaphorase/resazurin coupled assay, resorufin fluorescence, 16 min; hits give high values; 1 = vehicle wells, 0 = NADH-free wells; AID 1229; hit rate 0.005% among 190,000; activation factor at 20 µM;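 active = diaphorase activity raised at least twofold by the compound at 20 µM; inactive = activation factor below 2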
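Test system: Clostridium kluyveri diaphorase, purified enzyme. Buffer or medium: 50 mM HEPES pH 7.4 buffer plus MgCl2 and Tween 20. Also added: 0.114 mM NADH and 0.1 mM resazurin, final amounts. Dosing: compound 20 µM once, DMSO 1%. Schedule: 16 min enzyme reaction, ambient temperature. Detection: fluorescence of resorufin, 544 nm excitation, 590 nm emission.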
PMI act satM6P – activators of human phosphomannose isomerase at near-saturating mannose 6-phosphate; P34949; coupled PMI enzyme assay, resazurin fluorescence, 20 min; hits give high values; 1 = untreated enzyme, 0 = substrate-free blank; activation factor at 20 µM; hit rate 0.34% among 190,000;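 active = activation factor of 2 or more at 20 µM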
Target sequence (P34949 whole entry, looked up): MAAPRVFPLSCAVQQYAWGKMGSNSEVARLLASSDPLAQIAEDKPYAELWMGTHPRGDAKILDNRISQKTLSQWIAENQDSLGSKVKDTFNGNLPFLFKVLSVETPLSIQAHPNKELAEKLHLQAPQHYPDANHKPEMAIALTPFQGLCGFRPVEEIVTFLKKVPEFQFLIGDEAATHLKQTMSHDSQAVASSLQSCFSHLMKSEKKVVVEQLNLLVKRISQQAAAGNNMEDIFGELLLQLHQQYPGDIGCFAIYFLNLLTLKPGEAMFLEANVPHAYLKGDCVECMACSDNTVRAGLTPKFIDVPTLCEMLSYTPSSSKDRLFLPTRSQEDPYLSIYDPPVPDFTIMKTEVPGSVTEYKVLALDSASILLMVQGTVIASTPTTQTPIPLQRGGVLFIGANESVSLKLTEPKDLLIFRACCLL
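Material: human phosphomannose isomerase with PGI, G6PDH, diaphorase coupling enzymes. Quantity: 15 ng/mL PMI. Medium: HEPES pH 7.4 buffer with MgCl2 and Tween-20. Reagent: Near-saturating mannose-6-phosphate, 1.0 mM. Compound: 20 µM single dose. Times: enzyme reaction with compound 20 min at room temperature. Detection: resorufin fluorescence at Ex 544/Em 590 nm.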
Diaph inh CS – counter-screen for diaphorase-based assays: diaphorase inhibitors and chemical oxidizers | inhibition, % at 20 µM | diaphorase resazurin-to-resorufin fluorescence, NADH, 16 min; bacterial (C. kluyveri) enzyme, not human | hit rate 0.69% among 190,000;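 active = primary screen inhibition at 20 µM above a set limit, cut at about 50% in these data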;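 also: plate controls were DMSO with full reaction for no effect and wells lacking NADH for full effect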
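Benchmarks: positive control wells lacking NADH, neutral wells with DMSO only. System: bacterial diaphorase enzyme (C. kluyveri). Input: 0.14 U/mL diaphorase, enzyme working solution. Detection: resorufin fluorescence, excitation 544 nm, emission 590 nm. Times: 16-min room-temperature incubation before reading.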
ROMK mod – modulators of human ROMK potassium channel; P48048; Tet-inducible ROMK, thallium flux fluorescence; actives lie on both sides; B-score at 10 µM; hit rate 2% among 130,000;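 active = signal ratio slope over the read window, or its plate-corrected B-score, at least 3 SD from the plate mean, either direction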;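 also: B-score of the F/F0 ratio slope over 7 to 12 s after thallium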
PMI act – activators of human phosphomannose isomerase | P34949 | activation factor at 20 µM | AID 1214 | purified human PMI, coupled resazurin fluorescence, 20 min; hits give high values; 1 = vehicle control, 0 substrate-free wells | hit rate 0.005% among 190,000;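 active = activation factor of 2 or more at 20 µM, relative to plate controls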
ROMK retest – confirmation of human ROMK potassium channel modulators; AID 1917; shares compounds with ROMK mod; normalized thallium flux (F/F0 slope) at 10 µM; ROMK thallium flux, fluorescence ratio; hits give low values; hit rate 54% among 3,000;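 active = Flux at 10 µM at least 3 SD below or above vehicle control mean in one or both replicates; inconclusive = no clear call, values can overlap the other calls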
Starred values were filed as active, the others as inactive; ? = inconclusive; / = not tested or not shown. Most compounds without a hit are left out; they make up all but 2.2% or so of the library.

SMILES | G6PDH CS | Diaphorase act | PMI act satM6P | Diaph inh CS | ROMK mod | PMI act | ROMK retest
CC(C)c1ccc(OCC(=O)N(Cc2ccccc2)c2ccccn2)cc1 | 12 | 0.9 | 1.1 | 9 | -0.13 | 1.1 | /
Cc1ccccc1-n1c(SC/C(O)=C(\C#N)c2nc3ccccc3[nH]2)nnc1-c1ccncc1 | -1 | 0.6 | 0.8 | 43 | / | 0.9 | /
CCN(CC)CCNC(=O)c1ccc(NC(=O)COc2ccccc2F)cc1 | 5 | 1.1 | 1.1 | -12 | 1.9* | 1.1 | 0.079
O=C(CSc1ncn[nH]1)NC12CC3CC(CC(C3)C1)C2 | -1 | 1 | 1.1 | -2 | 3* | 1 | 0.075
O=[N+]([O-])c1ccccc1CNC1CCCc2ccccc21 (centres undefined) | 2 | 0.9 | 1.1 | 8 | -0.82 | 1.1 | /
O=S(=O)(c1ccc(Cl)s1)N1CCN(Cc2ccccc2)CC1 | -7 | 0.8 | 0.8 | 24 | -1.9 | 0.8 | /
Cc1onc(-c2ccc(Cl)cc2)c1-c1ccnc(SCC(=O)Nc2cc(Cl)cc(Cl)c2)n1 | / | / | / | / | -0.23 | / | /
CCCC(C(=O)NCc1ccco1)N(C(=O)CNS(=O)(=O)c1ccccc1)c1ccccc1OC (centres undefined) | 8 | 1 | 1 | 3 | -4.2* | 0.9 | 0.058*
CCOC(=O)N1CCN(Cc2ccccc2Cl)CC1 | 15 | 0.9 | 1 | 10 | / | 1 | /
O=C(Nc1ccc(Br)cc1)C1CCCN1S(=O)(=O)c1cccs1 (centres undefined) | 1 | 0.8 | 1 | 17 | -3.3* | 1 | 0.061*
CCCCCCCCCCOC(=O)C[N+](C)(C)C/C=C(/C)Cl | 3 | 0.9 | 0.8 | 12 | / | 0.9 | 0.057*
COc1cc(C(=O)O/N=C2/C=C(C)C(=O)C=C2C)cc(OC)c1OC | 21 | 0.7 | 0.5 | 27 | / | 0.7 | /
O=S(=O)(Nc1nc2ccccc2nc1Nc1ccc2c(c1)OCCO2)c1cccs1 | 0 | 0.7 | 0.8 | 34 | / | 1 | ?
COc1ccc(CCNCC(=O)Nc2ccccc2C(F)(F)F)cc1 | 2 | 1.1 | 1.1 | -5 | -0.11 | 1.2 | /
CCCCCCCCCn1c2c(c(=N)c3c1CCC3)CCC2 | 3 | 1 | 1 | -5 | / | 1 | 0.043*
CN(C)CC(CCC(CN(C)C)C(=O)c1ccccc1)C(=O)c1ccccc1 (centres undefined) | / | / | / | / | -3.2* | / | 0.044*
C=CC#CC1(O)CC(C)[N+](C)(C)CC1C (centres undefined) | 4 | 1 | 0.9 | 1 | 0.3 | 0.7 | 0.084
COc1cccc(-c2cc(C(=O)NCc3cccs3)no2)c1 | / | / | / | / | -2.1* | / | 0.081
c1cc(CNC2C3CC4CC(C3)CC2C4)ccn1 (centres undefined) | 4 | 1 | 1.3 | 4 | 0.26 | 1.2 | /
Cc1oc2cc(O)ccc2c(=O)c1Oc1ccccc1 | 0 | 1 | 1 | 5 | -0.39 | 0.9 | /
COc1cccc(/C=N/n2c(C)nc3ccccc32)c1OC | 4 | 1 | 0.9 | 3 | -2.7 | 0.9 | 0.074
CC1C/C(=C/c2cccs2)C(=O)/C(=C/c2cccs2)C1 (centres undefined) | -3 | 0.8 | 1 | 17 | 2.9* | 1 | 0.071
Cc1cccc(NC(=O)/C(C#N)=C\c2cccnc2)c1 | -7 | 0.8 | 0.8 | 25 | / | 0.8 | /
Cc1ccc(C(=O)NC(=S)N2CCN(c3ccccc3F)CC2)cc1 | -7 | 0.9 | 0.9 | 12 | 3.4* | 0.9 | 0.1*
COc1ccc(NC(=O)C(NCC(C)C)c2ccccc2)cc1Cl (centres undefined) | 2 | 0.8 | 1 | 23 | -0.49 | 1 | /
SMILES | G6PDH CS | Diaphorase act | PMI act satM6P | Diaph inh CS | ROMK mod | PMI act | ROMK retest
O=C(COC(=O)c1cnccn1)NCc1ccc2c(c1)OCO2 | 13 | 1.1 | 1.2 | -6 | 1.1 | 1.2 | /
O=[N+]([O-])c1cccnc1N1CCN(c2ccc(F)cc2)CC1 | 4 | 0.8 | 0.8 | 21 | 0.81 | 0.9 | /
COc1cc2[nH]c(=O)c(C(=O)NCCCN3CCOCC3)c(O)c2cc1OC | 21 | 1 | 1.2 | -1 | 0.56 | 1 | /
CCOC(=O)CSc1nc(=O)n2ccccc2n1 | 6 | 1 | 1.1 | 4 | 0.016 | 1.1 | /
CC(C)(C)C(=O)Cn1nc(Cl)nc1Cl | 3 | 1.1 | 1.1 | -9 | -0.91 | 1.2 | /
Cc1ccc(S(=O)(=O)N2CCCN(S(=O)(=O)c3ccc4c(c3)OCCO4)CC2)cc1 | 4 | 0.8 | 1 | 15 | -3.8* | 1 | ?
O=CNC(Cc1ccccc1)C(=O)O (centres undefined) | 3 | 0.9 | 1 | 9 | 2.2* | 1 | 0.075
N/C(=N/O)c1ccccc1N1CCC(Cc2ccccc2)CC1 | 4 | 0.8 | 0.9 | 18 | -4.5* | 0.8 | 0.074
CN1C(C(=O)c2ccccc2)=C(N)c2ccccc2S1(=O)=O | 5 | 0.9 | 1.1 | 8 | 3* | 1.1 | 0.066*
COc1cc(NC(=O)C2CCCN2C(=O)OCc2ccccc2)cc(OC)c1 (centres undefined) | -15 | 0.9 | 0.9 | 14 | -0.24 | 0.9 | /
O=C(N/N=C/c1cc(Br)c(Br)s1)c1ccncc1 | 0 | 1.1 | 1 | -5 | / | 1.1 | /
Cc1ccc(S(=O)(=O)NNC(=O)C2CC=CCC2C(=O)O)cc1 (centres undefined) | 7 | 1.1 | 1.1 | -7 | -0.093 | 1.3 | /
COc1cc(/C=C/C(=O)O)cc(S(=O)(=O)NCCCC(=O)O)c1OC | -3 | 1.1 | 1.1 | -13 | 0.48 | 1.2 | /
CCC(C)(C(=O)NC1CCCCC1)N(C(=O)CNC(=O)c1ccccc1)c1c(C)n(C)n(-c2ccccc2)c1=O (centres undefined) | 6 | 1 | 1.1 | 4 | 0.72 | 1.1 | /
Nc1ncnc2c1ncn2CCNCCc1ccccc1 | -1 | 0.9 | 0.9 | 12 | / | 0.9 | 0.082
CCC(CC)C(=O)NCCc1cc2ccc(C)cc2[nH]c1=O | -10 | 0.9 | 0.9 | 13 | / | 0.8 | /
CC(C)CC(NC(=O)c1ccccc1)C(=O)N/N=C/c1ccco1 (centres undefined) | 0 | 0.9 | 1 | 10 | 0.96 | 1.1 | 0.086
CCN1C(=O)c2cccc3c(NS(=O)(=O)c4ccc(NC(C)=O)cc4)ccc1c23 | 28 | 0.8 | 0.4 | 24 | / | 1.1 | /
COc1ccc(CN2C(=O)N(c3ccccc3)C(=O)C2CC(=O)Nc2ccccc2)cc1OC (centres undefined) | 4 | 0.8 | 1 | 15 | 0.6 | 1 | /
COc1ccc2c(n1)Sc1nc3ccccc3nc1N2 | / | / | / | / | / | / | 0.057*
